The source made the active and inactive calls. The rule behind the calls is not given here.
Legend:
[1] = tested on: HEK-293T; assay: Induction of pyroptosis in human HEK293T cells expressing CASP1 and GSDMD cotransfected with dTAG-CARD8ZUC and CARD8 FIIND S297A assessed as destabilization of DPP9-CARD8 ternary complex by measuring GSDMD clevage at 10 uM incubated for 6 hrs in presence of dTAG13 by immunoblot analysis; format: functional, cell-based
Method in brief: (§1)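 HEK293T cells stably expressing CASP1 and GSDMD, 1.5 × 10^5 cells/well. 24 h later treated with dTAG-13 (500 nM) plus compound, DMSO as vehicle, for 6 h. Read-outs were supernatant LDH against a lysis control and GSDMD immunoblot.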

[2] = tested on: N/TERT-1; assay: Cytotoxicity against immortalized human N/TERT-1 Keratinocytes expressing human NLRP1 assessed as cell death at 10 uM incubated for 24 hrs by celltiter-glo assay; format: functional, cell-based
Method in brief: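 N/TERT-1 keratinocytes grown in keratinocyte serum-free medium with penicillin/streptomycin, bovine pituitary extract (25 μg/mL) and EGF (0.2 ng/mL), 37 °C, 5% CO2. Compound added by pintool to 2000 cells/well, 24 h exposure. Viability read by CellTiter-Glo luminescence after 2 min shaking and 10 min at 25 °C. Mean ± SEM of three biological replicates.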

[3] = tested on: RAW264.7; assay: Induction of pyroptosis in mouse RAW264.7 cells expressing NLRP1B allele 1 assessed as GSDMD clevage at 10 uM incubated for 24 hrs by immunoblot analysis; format: functional, cell-based
Method in brief: (§2)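 RAW264.7 cells in DMEM with L-glutamine and 10% FBS, 5 × 10^5 cells/well, treated 24 h. LDH in supernatant measured relative to a 9% Triton X-100 lysis control. GSDMD cleavage by immunoblot of PBS-sonicated lysates with protein normalized. Mean ± SEM of three biological replicates.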

[4] = tested on: BMDM; assay: Induction of pyroptosis in C57BL/6J mouse BMDM cells expressing NLRP1A and NLRP1B allele 2 assessed as GSDMD clevage at 10 uM incubated for 24 hrs by immunoblot analysis; format: functional, cell-based
Method in brief: (§3)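 Bone marrow from femurs and tibias of 7–12-week-old C57BL/6J mice, red cells lysed. Cells differentiated 6 days at 37 °C in DMEM with 10% FBS and 15–20% L-cell medium, then replated. Exposure 24 h. LDH in supernatant measured relative to a 9% Triton X-100 lysis control. For GSDMD cleavage, cells sonicated in PBS, protein normalized, SDS-PAGE immunoblot.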

[5] = tested on: THP-1; assay: Induction of pyroptosis in CARD8 knockout human THP-1 cells harboring dox-inducible […] E274R mutant assessed as GSDMD cleavage at 10 uM pretreated with doxycycline for 16 hrs followed by compound addition and measured after 6 hrs by immunoblot analysis; format: functional, cell-based
Method in brief: (§4)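 CARD8−/− THP-1 cells stably carrying DOX-inducible CARD8 E274R, grown in RPMI 1640 with 10% FBS, 5 × 10^5 cells/well. DOX (100 ng/mL) for 16 h or no DOX, then compound for 6 h. Supernatant LDH measured relative to a Triton X-100 lysis control. GSDMD cleavage by SDS-PAGE immunoblot of protein-normalized lysates.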

[6] = tested on: THP-1; assay: Induction of pyroptosis in CARD8 knockout human THP-1 cells harboring dox-inducible […] E274R mutant assessed as cell death by measuring LDH release at 10 uM pretreated with doxycycline for 16 hrs followed by compound addition and measured after 6 hrs; format: functional, cell-based; method in brief: as §4
[7] = tested on: RAW264.7; assay: Induction of pyroptosis in mouse RAW264.7 cells expressing NLRP1B allele 1 assessed as LDH release at 10 uM incubated for 24 hrs; format: functional, cell-based; method in brief: as §2
[8] = tested on: HEK-293T; assay: Induction of pyroptosis in human HEK293T cells expressing CASP1 and GSDMD cotransfected with dTAG-CARD8ZUC and CARD8 FIIND S297A assessed as destabilization of DPP9-CARD8 ternary complex by measuring LDH release at 10 uM incubated for 6 hrs in presence of dTAG13; format: functional, cell-based; method in brief: as §1
[9] = tested on: BMDM; assay: Induction of pyroptosis in C57BL/6J mouse BMDM cells expressing NLRP1A and NLRP1B allele 2 assessed as LDH release at 10 uM incubated for 24 hrs; format: functional, cell-based; method in brief: as §3
[10] = target: T1, Xaa-Pro aminopeptidase 1 (Homo sapiens, UniProt Q9NQW7); assay: Inhibition of 6-His tagged XPNPEP1 (unknown origin) expressed in Escherichia coli Rosetta DE3 cells using H-Lys(abz)-Pro-Pro-pNA as substrate incubated for 60 mins by fluorescence based analysis
T1 sequence (Q9NQW7 whole entry): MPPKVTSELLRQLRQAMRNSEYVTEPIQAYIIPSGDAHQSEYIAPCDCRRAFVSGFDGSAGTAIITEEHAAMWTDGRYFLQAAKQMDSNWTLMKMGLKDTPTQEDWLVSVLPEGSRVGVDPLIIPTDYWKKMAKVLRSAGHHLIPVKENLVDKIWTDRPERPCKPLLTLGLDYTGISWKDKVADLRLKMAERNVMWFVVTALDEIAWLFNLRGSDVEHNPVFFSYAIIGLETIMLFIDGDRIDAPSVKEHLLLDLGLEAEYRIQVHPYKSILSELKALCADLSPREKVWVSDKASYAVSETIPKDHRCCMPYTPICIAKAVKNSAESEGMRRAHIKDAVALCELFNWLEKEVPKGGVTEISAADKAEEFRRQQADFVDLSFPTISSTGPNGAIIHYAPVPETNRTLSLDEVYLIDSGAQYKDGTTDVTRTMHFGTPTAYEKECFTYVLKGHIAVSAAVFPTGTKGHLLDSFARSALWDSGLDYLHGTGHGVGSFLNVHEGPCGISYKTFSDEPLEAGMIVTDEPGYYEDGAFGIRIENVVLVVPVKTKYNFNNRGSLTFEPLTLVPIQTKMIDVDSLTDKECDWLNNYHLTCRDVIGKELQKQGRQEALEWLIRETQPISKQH
Method in brief: (§5)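 His6-tagged XPNPEP1 was expressed in E. coli Rosetta DE3 (IPTG, 16 h, 37 °C) and purified on TALON resin. Enzyme at 3.5 nM was exposed to compound, then H-Lys(abz)-Pro-Pro-pNA was added at 100 μM final. Fluorescence (Ex/Em 320/410) was followed for 60 min. Single-point inhibition used 20 μM; IC50 as mean ± SEM of three biological replicates.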

[11] = Stability of the compound in human MV4-11 cells assessed as esterase-mediated hydrolysis by LC-MS analysis; format: ADME, cell-based
Method in brief: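 Compound was incubated in conditioned medium from MV4;11 cells for 24 h at 37 °C, and LC/MS then measured intact ester remaining and the de-esterified free acid. n = 3, mean ± SEM.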

[12] = target: T2, Xaa-Pro dipeptidase (Homo sapiens) (UniProt P12955); assay: Inhibition of recombinant human PEPD using Ala-Pro as substrate assessed as alanine release by measuring increase in fluorescense signal by fluorescence based analysis
T2 sequence (whole entry): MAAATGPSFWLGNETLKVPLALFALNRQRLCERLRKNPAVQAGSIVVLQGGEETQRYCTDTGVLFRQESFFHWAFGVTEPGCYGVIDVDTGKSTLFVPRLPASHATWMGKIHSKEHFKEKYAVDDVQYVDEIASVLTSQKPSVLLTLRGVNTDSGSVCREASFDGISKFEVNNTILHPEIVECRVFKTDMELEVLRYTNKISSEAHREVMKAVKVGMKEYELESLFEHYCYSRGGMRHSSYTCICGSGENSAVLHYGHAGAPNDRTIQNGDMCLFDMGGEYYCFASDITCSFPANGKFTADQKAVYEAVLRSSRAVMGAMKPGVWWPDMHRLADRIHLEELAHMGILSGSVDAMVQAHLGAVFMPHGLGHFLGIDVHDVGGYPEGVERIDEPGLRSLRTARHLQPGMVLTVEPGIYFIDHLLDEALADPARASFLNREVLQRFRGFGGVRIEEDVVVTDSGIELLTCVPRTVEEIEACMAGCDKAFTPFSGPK

[13] = Stability of the compound in human MV4-11 cells assessed as esterase-mediated hydrolysis measured after 8 hrs by LC-MS analysis; format: ADME, cell-based; settings: mv4-11, 8 h
[14] = tested on: OCI-AML2; assay: Cytotoxicity against human OCI-AML2 cells assessed as reduction in cell viability at 1 uM incubated for 24 hrs by celltiter-glo assay relative to control; format: functional
Method in brief: (§6)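 Single-dose viability screen. MV4;11 or OCI-AML2 cells at 2000 cells/well were exposed to 1 μM compound for 24 h. Viability was read by CellTiter-Glo luminescence and expressed as percent inhibition. Values are means of three biological replicates.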

[15] = tested on: MV4-11; assay: Cytotoxicity against human MV4-11 cells assessed as reduction in cell viability at 1 uM incubated for 24 hrs by celltiter-glo assay relative to control; format: functional; method in brief: as §6
[16] = tested on: MV4-11; assay: Cytotoxicity against human MV4-11 cells assessed as reduction in cell viability incubated for 24 hrs by celltiter-glo assay; format: functional, cell-based; settings: MV4-11, 24 h
Method in brief: (§7)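 MV4;11 cells (WT or CASP1−/−), grown in RPMI 1640 with 10% FBS at 37 °C, 5% CO2, plated 2000 cells/well, dosed by pintool across 100 μM to 15.2 nM in three-fold steps for 24 h. Viability by CellTiter-Glo luminescence after 2 min shaking and 10 min at 25 °C. IC50 as mean ± SEM of three biological replicates.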

[17] = tested on: MV4-11; assay: Cytotoxicity against CASP1 knockout human MV4-11 cells assessed as reduction in cell viability incubated for 24 hrs by celltiter-glo assay; format: functional, cell-based; settings: MV4-11, 24 h; method in brief: as §7
[18] = tested on: OCI-AML2; assay: Induction of cell death in human OCI-AML2 cells assessed as increase in PI uptake at 6.25 uM incubated for 6 hrs by PI staining based fluorescence analysis; format: functional
Method in brief: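 PI flux assay. 2 × 10^4 MV4;11 (WT, CARD8−/− or CASP1−/−) or OCI-AML2 cells in RPMI were given compound at 6.25 μM plus PI at 10 μM final. Fluorescence (Ex/Em 535/617 nm) was read every 5 min at 37 °C for 6 h, baseline-corrected to DMSO and normalized to the maximum response. n = 3.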

[19] = target: T1, Xaa-Pro aminopeptidase 1; assay: Inhibition of 6-His tagged XPNPEP1 (unknown origin) expressed in Escherichia coli Rosetta DE3 cells using H-Lys(abz)-Pro-Pro-pNA as substrate at 20 uM incubated for 60 mins by fluorescence based analysis relative to control; method in brief: as §5
[20] = target: T2, Xaa-Pro dipeptidase (Homo sapiens); assay: Inhibition of recombinant human PEPD using Ala-Pro as substrate assessed as alanine release by measuring increase in fluorescense signal at 1 uM by fluorescence based analysis relative to control
Method in brief: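 Recombinant human PEPD at 50 nM was incubated with Ala-Pro at 40 μM final and compound. Released alanine was detected by coupled alanine transaminase/pyruvate oxidase conversion to H2O2 and resorufin fluorescence (Ex/Em 535/587 nm) at 25 °C.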

## CC(C)[C@H](N)C(=O)N1CCC[C@H]1B(O)O
[1]
  Activity: Active
[2]
  Activity: Active
[3]
  Activity: Active
[4]
  Activity: Active
[5]
  Activity: inactive
[6]
  Activity: inactive
[7]
  Activity: Active
[8]
  Activity: Active
[9]
  Activity: Active

## CC(C)C[C@@H](N)[C@H](O)C(=O)N1CCC[C@H]1C(=O)OC1CCCC1
[10]
  inhibition: Active
[11]
  Stability: Stable
[12]
  inhibition: Active

## CC(C)C[C@@H](N)[C@H](O)C(=O)N1CCC[C@H]1C(=O)OC(C)(C)C
[10]
  inhibition: Active
[11]
  Stability: Stable
[12]
  inhibition: Active
[13]
  Stability: Unstable

## COC(=O)[C@@H](NC(=O)[C@@H]1CCCN1C(=O)[C@@H](O)[C@H](N)CC(C)C)C(C)C
[14]
  Activity: 32%
[15]
  Activity: 59%
[16]
  IC50: 450 nM
[17]
  IC50: > 20000 nM
[18]
  Activity: Active
[19]
  inhibition: 65%
[20]
  inhibition: 42%

From ChEMBL document CHEMBL5380787, “Optimized M24B Aminopeptidase Inhibitors for CARD8 Inflammasome Activation” (J Med Chem, 2023)
